Measured values reported in ChEMBL document CHEMBL1143159, “Indole-2-amide based biochemical antagonist of Dishevelled PDZ domain interaction down-regulates Dishevelled-driven Tcf transcriptional activity” (Bioorg Med Chem Lett, 2008).
Activity calls are given as the source filed them. The rule behind the calls is not given here.

Assays:
[1] = system: BJ; assay: Induction of apoptosis in human BJ cells assessed as caspase 7 activation at 100 uM after 2 days; assay type: functional, cell-based
Method in brief: (§1)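 HepG2 hepatocellular carcinoma, Rh30 rhabdomyosarcoma and hTERT-immortalized BJ foreskin fibroblast cells were exposed to compound at 100 μM for 2 days. Caspase-3/7 activity was then read with Caspase3/7-Glo reagent and expressed as a proportion of the DMSO control (set to 1), as the mean of three independent experiments.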

[2] = target: T1, Segment polarity protein dishevelled homolog DVL-3 (Homo sapiens, UniProt Q92997); assay: Antagonist activity at human Dvl3 assessed as inhibition of interaction between Dvl3 PDZ domain and […] by alphaScreen assay; assay type: functional
T1 sequence (Q92997 whole entry): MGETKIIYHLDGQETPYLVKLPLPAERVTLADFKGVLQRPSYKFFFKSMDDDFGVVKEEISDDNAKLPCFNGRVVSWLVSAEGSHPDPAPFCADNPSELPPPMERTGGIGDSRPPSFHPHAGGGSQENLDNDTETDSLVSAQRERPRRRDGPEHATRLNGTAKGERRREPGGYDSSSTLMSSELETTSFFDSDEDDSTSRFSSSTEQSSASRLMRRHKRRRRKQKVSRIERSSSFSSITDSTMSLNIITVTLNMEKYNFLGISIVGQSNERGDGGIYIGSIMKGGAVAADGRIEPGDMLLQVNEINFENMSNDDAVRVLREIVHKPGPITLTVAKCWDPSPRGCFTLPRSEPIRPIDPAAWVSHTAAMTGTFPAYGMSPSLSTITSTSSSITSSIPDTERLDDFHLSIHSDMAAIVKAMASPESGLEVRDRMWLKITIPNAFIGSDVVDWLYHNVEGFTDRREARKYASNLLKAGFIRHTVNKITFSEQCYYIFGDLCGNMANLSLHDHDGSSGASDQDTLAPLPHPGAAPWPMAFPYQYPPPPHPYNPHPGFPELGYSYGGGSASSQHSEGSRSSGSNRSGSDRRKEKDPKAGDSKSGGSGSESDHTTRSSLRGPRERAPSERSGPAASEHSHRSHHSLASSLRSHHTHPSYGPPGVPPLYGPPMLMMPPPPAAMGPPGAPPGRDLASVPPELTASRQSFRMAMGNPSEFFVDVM
Method in brief: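 Competitive AlphaScreen energy-transfer assay for binding of the Dvl PDZ domain to the Fz7 PDZ-binding region. IC50 fitted from binding curves, each the mean of three independent experiments.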

[3] = system: SJRH30; assay: Induction of apoptosis in human Rh30 cells assessed as caspase 3 activation at 100 uM after 2 days; assay type: functional, cell-based; method in brief: as §1
[4] = system: HepG2; assay: Induction of apoptosis in human HepG2 cells assessed as caspase 3 activation at 100 uM after 2 days; assay type: functional, cell-based; method in brief: as §1
[5] = system: SJRH30; assay: Induction of apoptosis in human Rh30 cells assessed as caspase 7 activation at 100 uM after 2 days; assay type: functional, cell-based; method in brief: as §1
[6] = system: HepG2; assay: Induction of apoptosis in human HepG2 cells assessed as caspase 7 activation at 100 uM after 2 days; assay type: functional, cell-based; method in brief: as §1
[7] = system: BJ; assay: Induction of apoptosis in human BJ cells assessed as caspase 3 activation at 100 uM after 2 days; assay type: functional, cell-based; method in brief: as §1
[8] = target: T2, Segment polarity protein dishevelled homolog DVL-1 (Homo sapiens, UniProt O14640); assay: Antagonist activity at human Dvl1 assessed as inhibition of interaction between Dvl1 PDZ domain and […] by alphaScreen assay; assay type: functional
T2 sequence (O14640 whole entry): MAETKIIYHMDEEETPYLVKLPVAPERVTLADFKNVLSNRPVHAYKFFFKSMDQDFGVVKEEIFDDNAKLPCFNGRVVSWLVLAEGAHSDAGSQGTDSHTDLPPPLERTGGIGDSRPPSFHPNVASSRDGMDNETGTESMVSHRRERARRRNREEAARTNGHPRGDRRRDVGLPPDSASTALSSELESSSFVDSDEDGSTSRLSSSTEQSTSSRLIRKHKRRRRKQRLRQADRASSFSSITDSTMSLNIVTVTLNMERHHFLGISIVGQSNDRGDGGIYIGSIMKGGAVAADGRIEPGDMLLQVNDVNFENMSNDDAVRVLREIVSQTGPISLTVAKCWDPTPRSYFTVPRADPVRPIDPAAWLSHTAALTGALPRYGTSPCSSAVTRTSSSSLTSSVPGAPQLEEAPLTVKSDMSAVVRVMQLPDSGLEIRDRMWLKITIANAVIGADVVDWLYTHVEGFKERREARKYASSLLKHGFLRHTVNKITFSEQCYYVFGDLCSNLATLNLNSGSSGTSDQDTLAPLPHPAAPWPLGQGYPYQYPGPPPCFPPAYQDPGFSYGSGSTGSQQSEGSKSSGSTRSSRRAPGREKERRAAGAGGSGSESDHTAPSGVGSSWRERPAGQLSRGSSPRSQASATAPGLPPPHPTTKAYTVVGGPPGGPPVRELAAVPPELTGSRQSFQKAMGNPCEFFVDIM

Row | IC50 [2] [µM] | IC50 [8] [µM] | SMILES | Activity [1] | Activity [3] | Activity [4] | Activity [5] | Activity [6] | Activity [7]
1 | 291 |  | Cc1cc2[nH]c(C(=O)NCc3ccccc3)c(CCc3ccccc3)c2cc1C(=O)O | inactive | Active | Active | Active | Active | inactive
2 | 160 |  | CCC(C)CNC(=O)c1[nH]c2cc(C)c(C(=O)O)cc2c1CCc1ccccc1 (stereo not drawn) | inactive | Active | Active | Active | Active | inactive
3 | > 500 | > 500 | CCCNC(=O)c1[nH]c2cc(C)c(C(=O)O)cc2c1CCc1ccccc1 |  |  |  |  |  | 
4 | 309 |  | Cc1cc2[nH]c(C(=O)NCC3CCCCC3)c(CCc3ccccc3)c2cc1C(=O)O |  |  |  |  |  | 
5 | > 500 | > 500 | Cc1cc2[nH]c(C(=O)NCC3CC3)c(CCc3ccccc3)c2cc1C(=O)O |  |  |  |  |  | 
6 | 23 |  | Cc1cc2[nH]c(C(=O)NC3CCCCC3)c(CCc3ccccc3)c2cc1C(=O)O | inactive | Active | Active | Active | Active | inactive
7 | 92 |  | Cc1cc2c(cc1C(=O)O)c(CCc1ccccc1)c(C(=O)NC1CCCCC1)n2C | inactive | Active | Active | Active | Active | inactive
8 | > 500 | > 500 | Cc1cc2[nH]c(C(=O)NC(C)(C)C)c(CCc3ccccc3)c2cc1C(=O)O |  |  |  |  |  | 
9 | 57 |  | COC(=O)c1cc2c(CCc3ccccc3)c(C(=O)NC3CCCCC3)[nH]c2cc1C |  |  |  |  |  | 
10 | > 500 | > 500 | Cc1cc2[nH]c(C(=O)NCCC(=O)O)c(CCc3ccccc3)c2cc1C(=O)O |  |  |  |  |  | 
